High-throughput results: PubChem, several laboratories
Pemphigus Ab inh: human desmoglein-3 autoantibody binding inhibition; AID 588358; P32926; binding (percent of control), % at 10 µM; 0.48% of 310,000 active; DSG3-coupled beads, scFv-anti-DSG3-GFP binding, flow cytometry; hits give low values;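 active = binding more than 3 SD below its plate's average and above zero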;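 also: hits lower antibody fragment binding to DSG3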
NadD block: blocks S. aureus nicotinate mononucleotide adenylyltransferase. purified NadD enzyme, colorimetric absorbance read-out. 0.78% of 360,000 active. inhibition, % at 20 µM; in the data active = inhibition above about 26%
Rce1 inh: inhibitors of yeast Ras-converting enzyme. Q03530. yeast membranes, quenched prenylated peptide cleavage fluorescence. calls only. 0.27% of 290,000 active;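 active = fall in fluorescence gain of 50% or more versus controls, with final raw signal at or below 3038400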;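 also: plate controls were neutral control wells for no effect and wells lacking membranes for full effect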
Target sequence (Q03530 whole entry, looked up): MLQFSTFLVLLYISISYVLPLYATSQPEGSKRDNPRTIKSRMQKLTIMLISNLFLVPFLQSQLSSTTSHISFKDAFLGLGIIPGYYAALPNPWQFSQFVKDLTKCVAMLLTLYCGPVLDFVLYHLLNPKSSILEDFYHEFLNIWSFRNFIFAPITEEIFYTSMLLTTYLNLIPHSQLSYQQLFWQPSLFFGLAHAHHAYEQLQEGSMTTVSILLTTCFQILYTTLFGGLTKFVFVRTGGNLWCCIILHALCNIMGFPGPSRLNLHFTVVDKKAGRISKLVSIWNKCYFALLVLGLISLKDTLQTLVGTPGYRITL
core dimer inh: blocks dimerization of HCV core protein; TR-FRET GST/Flag-core106 dimerization, 1536-well; inhibition, % at 5 µM; 0.33% of 300,000 active;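 active = inhibition above the mean of all tested compounds plus 3 SD, set per screening campaign, cut at about 45% in these data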
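System – GST-tagged and Flag-tagged HCV core protein residues 1-106 · Repeats – one well for each compound · Technique – TR-FRET 671 and 617 nm emission · Doses – one concentration, 5 µM, in 0.5% DMSO · Times – 4 h, 22.5 °C incubation · Also added – Eu donor and XL665 acceptor anti-tag antibodies · Measure – percent inhibition of core106 dimerization signal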
Tb MetRS inh: blocks T. brucei methionyl-tRNA synthetase activity | purified T. brucei MetRS, ATP depletion, Kinase-Glo luminescence | inhibition, % at 11.9 µM | 0.4% of 360,000 active;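 active = inhibition above a per-plate cutoff of the control wells' mean inhibition plus 3 SD, cut at about 5.5% in these data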;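 also: 0% = DMSO wells median and 100% = median of wells with control inhibitor compound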
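Material: T. brucei methionyl-tRNA synthetase, purified; reagent: substrates ATP, L-methionine and bulk Escherichia coli tRNA; dosing: 11.9 µM single point; timing: 15 min plus 2 h at 25 °C; detection: luminescence of leftover ATP; evaluation: % inhibition; control set: DMSO-only wells as low control; replicates: singlicate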
Starred values were filed as active, the others as inactive; i = inactive; ? = inconclusive; nt = not tested or not shown; + = active, no number. Hits are enriched below; roughly 1.9% of the tested compounds scored in any of these assays.

SMILES	Pemphigus Ab inh	NadD block	Rce1 inh	core dimer inh	Tb MetRS inh
COc1ccc(NC(=O)C2CCCN(S(=O)(=O)c3ccc(-n4cnnn4)cc3)C2)cc1 (configuration not stated)	94	-7	i	3	-1
O=C(O)c1ccc2c3c(cccc13)C(=O)N(c1ccccc1)C2=O	16*	-1	i	10	-1
C=C(C)C(=O)Nc1cccc(C2=NOC3(C2)C[C@@H](C(N)=O)N(C(=O)c2cc([N+](=O)[O-])cc([N+](=O)[O-])c2)C3)c1 (some centres not stated)	104	2	i	-102	0
Cc1c(NC(=O)Nc2ccc3c(c2)OCO3)c(=O)n(-c2ccccc2)n1C	101	0	i	-4	-1
COC1=C/C(=C/c2c(N)n3nc(-c4ccc(C)cc4)sc3nc2=O)C=CC1=O	101	35*	nt	nt	0
O=C(Nc1ccc(F)cc1)N1CCC(c2nc3c(nnn3Cc3cccc(Cl)c3)c(=O)[nH]2)CC1	102	8	nt	11	0
CCOc1ccc(/C=c2\sc3nc(-c4ccco4)nn3c2=O)cc1OCC	nt	5	i	70*	-1
Cn1cc(CN2CCC(C(=O)N3CCCCC3)CC2)c(-c2ccccc2F)n1	32*	-1	i	-2	-2
Cc1ccc(-c2nn3c(C)nnc3s2)cc1NC(=O)c1ccco1	107	-1	i	0	0
O=C(CSc1nnc(NC2CCCCC2)s1)Nc1ccc2c(c1)C(=O)c1ccccc1C2=O	95	46*	i	19	-1
Cc1cc(C)cc(N2Cc3ccccc3C2)c1	101	-2	i	62*	-1
CCC(C)n1cnc2c(c1=O)c1nc3ccccc3nc1n2-c1ccc2c(c1)OCCO2 (configuration not stated)	42*	3	nt	6	0
O=C(/C=C/c1ccccc1)Nc1cc(S(=O)(=O)N2CCOCC2)ccc1N1CCOCC1	115	1	nt	nt	0
COCCCn1c(=N)c(C(N)=S)cc2c(=O)n3cccc(C)c3nc21	91	28	i	7	0
Cc1nc2c(=O)oc3ccccc3c2n1-c1ccccc1	101	2	i	9	-1
Cc1cnc(NC(=O)C2C(=O)c3ccccc3S(=O)(=O)N2C)s1 (configuration not stated)	99	7	nt	nt	-1
O=C(NCc1ccc2c(c1)OCO2)c1cc2ncc(Br)cn2n1	79	18	nt	67*	-1
CCN1CCN(c2nc3c(C)cccn3c(=O)c2/C=C(\C#N)S(=O)(=O)c2ccccc2)CC1	?	5	i	13	0
O=C(c1ccc(-c2nnc(Nc3ccccc3)c3ccccc23)cc1)N1C[C@H]2C[C@H](C1)c1cccc(=O)n1C2	99	4	i	60*	0
CCOC(=O)C1=C[C@]2(CC)CCCN3CCc4c(n1c1ccccc41)[C@@H]32	75*	-9	i	0	-1
CC(C)c1ccc2[nH]c(O)c(N=NC(=O)c3cccc(S(=O)(=O)Nc4cccc(Cl)c4)c3)c2c1	94	35*	i	9	0
Cc1ccc(SSc2cc(C)ccc2N)c(N)c1	65*	28	i	-18	0
CCOc1ccc(C2Nc3cccc4cccc(c34)N2)cc1OC	102	20	i	-25	0
COc1ccc(-n2sc3ccc(F)cc3c2=O)cc1	50*	-2	nt	nt	-1
Cn1cccc1C(=O)OCC(=O)NC1CCS(=O)(=O)C1 (configuration not stated)	99	-8	i	0	-1
SMILES	Pemphigus Ab inh	NadD block	Rce1 inh	core dimer inh	Tb MetRS inh
COc1ccc(/C=N\NC(=O)c2cc(O)c(O)c(O)c2)cc1CN1CCN(c2ccc(F)cc2)CC1	100	41*	i	1	1
COc1ccc(CCNC(=O)c2ccc3c(=O)n(Cc4ccco4)c(=S)[nH]c3c2)cc1OC	101	23	i	34	0
CC1CCCC(NC(=O)COC(=O)CCC2CCCC2)C1C (configuration not stated)	45*	3	i	-2	0
CN1C2=CC=CC=CC2=[N+](C)C12C=CC(=[N+]([O-])[O-])C=C2[N+](=O)[O-] (configuration not stated)	76*	2	i	-2	-2
COC(=O)[C@]12CCCCC=C1N(Cc1ccc(Cl)cc1Cl)C(=O)[C@H](CC(=O)NCC1CCCCC1)C2	nt	4	nt	nt	-1
COc1cc(-c2cc(-c3ccc(O)cc3)nc(N)c2C#N)ccc1O	100	-7	+	5	-1
O=C(O)CN1C(=O)/C(=C\c2cccc(OCc3ccc(Cl)cc3Cl)c2)SC1=S	127	30*	i	nt	2
